These results are taken from PMC4191586 (Journal of Medicinal Chemistry, 2014).

“Also recorded” adds a separate entry of the source. Where two headings read alike, the source gives them in different places. A value given as a limit tells only on which side of the number the result lay.

The subject of test [1] is FRα- and PCFT-expressing tumor cells. The conditions noted are these: up; cited from earlier work.
Test [2] concerns RT16 CHO cells (express human FRα). The conditions noted are these: read-out: IC50 FRα RT16; without folic acid; mean (SEM); cited from earlier work.
For test [3], the system named is PC43-10 CHO cells (express human RFC). To be noted: mean (SEM), previously published, cited from earlier work.
Test [4] deals with FRα (Homo sapiens, UniProt P15328). In words: Competitive [3H]folic acid binding assay, FRα in RT16 cells. The conditions noted are these: 50 nM [3H]folic acid, folic acid = 1. In outline:
(§1)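 Cells plated 48 h ahead (~5 × 10^6) were acid-stripped of bound folate (pH 3.5 acetate/NaCl) and washed in ice-cold HEPES saline, pH 7.4. They were then incubated 15 min at 0 °C with 50 nM [3H]folic acid (0.5 Ci/mmol) across a range of unlabeled ligand concentrations. After NaOH lysis, bound label was read as pmol/mg protein.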

Test [5] deals with KB human nasopharyngeal carcinoma cells (express RFC, FRα, PCFT). In words: Growth inhibition assay, KB human tumor cells. Format: cell-based. The conditions noted are these: for IC50: Homo sapiens, read-out: IC50 RFC/FRα/PCFT KB.
Test [6] deals with D4 CHO cells (express human FRβ). In words: Growth inhibition assay, FRβ-expressing D4 CHO cells. Format: cell-based, Chinese hamster. The conditions noted are these: for IC50: CHO, read-out: IC50 FRβ D4; for IC50 FRβ D4: without folic acid, mean (SEM). The gist of the method: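 D4 cells were seeded at ~2500–5000 per well in folate-free RPMI with 10% dialyzed FBS, 2 nM leucovorin and 2 mM L-glutamine. They were exposed to a range of drug concentrations for up to 96 h, with or without 200 nM folic acid in parallel. Viability was read by CellTiter-Blue fluorescence.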

The test system of test [7] is R2/PCFT4 CHO cells (express human PCFT). In words: Growth inhibition assay, PCFT-expressing R2/PCFT4 CHO cells. The conditions noted are these: R2/PCFT4, pH 7.2, read-out: IC50 PCFT R2/PCFT4. Format: cell-based, Chinese hamster.
The target of test [8] is FRβ (Homo sapiens, UniProt P14207). In words: Competitive [3H]folic acid binding assay, FRβ in D4 cells. The conditions noted are these: 50 nM [3H]folic acid, folic acid = 1. In outline: as §1
For test [9], the system named is PC43-10 CHO cells (express human RFC). In words: Growth inhibition assay, RFC-expressing PC43-10 CHO cells. Format: cell-based, Chinese hamster. The conditions noted are these: PC43-10, 96 h, read-out: IC50 RFC PC43-10.
In test [10] the test system is KB cells. In words: Nucleoside/AICA protection of growth inhibition in KB cells. It is filed as cell-based, human. In outline:
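KB human nasopharyngeal carcinoma cells were grown in complete folate-free RPMI 1640 with 2 nM LCV, with a range of test compound concentrations. Runs had no additions or included 200 nM folic acid, adenosine (60 μM), thymidine (10 μM) or AICA (320 μM). Cell density was read by CellTiter Blue fluorescence and normalized to no-drug cells; experiments were performed in triplicate.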

The target of test [11] is T1, GARFTase (Homo sapiens, UniProt P22102).
T1 sequence (P22102 1-1010): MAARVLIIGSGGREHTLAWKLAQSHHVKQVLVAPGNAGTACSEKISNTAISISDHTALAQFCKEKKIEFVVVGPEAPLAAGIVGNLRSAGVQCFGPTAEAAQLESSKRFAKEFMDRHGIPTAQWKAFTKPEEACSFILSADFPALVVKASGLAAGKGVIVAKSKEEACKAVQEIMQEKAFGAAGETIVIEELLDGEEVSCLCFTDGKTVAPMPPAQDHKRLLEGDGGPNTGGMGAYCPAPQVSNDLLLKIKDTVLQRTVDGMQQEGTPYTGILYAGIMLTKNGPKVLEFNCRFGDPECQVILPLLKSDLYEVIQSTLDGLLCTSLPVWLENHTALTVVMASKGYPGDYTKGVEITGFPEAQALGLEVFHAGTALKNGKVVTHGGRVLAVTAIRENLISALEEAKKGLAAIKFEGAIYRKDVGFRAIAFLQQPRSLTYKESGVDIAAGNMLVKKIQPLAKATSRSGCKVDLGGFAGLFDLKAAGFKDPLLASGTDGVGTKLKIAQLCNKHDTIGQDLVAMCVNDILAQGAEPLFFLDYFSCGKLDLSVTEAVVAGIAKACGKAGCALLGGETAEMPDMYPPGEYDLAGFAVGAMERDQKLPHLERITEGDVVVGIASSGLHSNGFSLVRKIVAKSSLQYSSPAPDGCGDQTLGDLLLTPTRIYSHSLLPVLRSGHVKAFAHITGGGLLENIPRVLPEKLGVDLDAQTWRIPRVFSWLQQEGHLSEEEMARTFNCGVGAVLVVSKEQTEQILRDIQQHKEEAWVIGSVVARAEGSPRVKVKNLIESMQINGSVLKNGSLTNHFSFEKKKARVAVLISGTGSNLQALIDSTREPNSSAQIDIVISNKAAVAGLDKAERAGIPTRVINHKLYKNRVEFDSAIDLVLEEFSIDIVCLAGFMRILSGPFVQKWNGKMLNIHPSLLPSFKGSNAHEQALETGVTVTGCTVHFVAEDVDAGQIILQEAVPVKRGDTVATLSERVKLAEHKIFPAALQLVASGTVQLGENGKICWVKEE
In words: In situ GARFTase activity assay in KB cells. Format: cell-based. To be noted: ratio of in situ GARFTase IC50s vs compound 7.

Sequence of FRβ (P14207 17-255): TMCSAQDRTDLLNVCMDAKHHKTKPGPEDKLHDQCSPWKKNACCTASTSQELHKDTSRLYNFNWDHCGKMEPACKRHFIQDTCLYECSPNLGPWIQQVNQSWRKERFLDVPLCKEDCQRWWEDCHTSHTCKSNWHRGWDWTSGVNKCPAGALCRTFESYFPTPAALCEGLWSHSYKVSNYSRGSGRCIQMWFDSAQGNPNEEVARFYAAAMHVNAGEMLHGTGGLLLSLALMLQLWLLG
Sequence of FRα (P15328 25-257): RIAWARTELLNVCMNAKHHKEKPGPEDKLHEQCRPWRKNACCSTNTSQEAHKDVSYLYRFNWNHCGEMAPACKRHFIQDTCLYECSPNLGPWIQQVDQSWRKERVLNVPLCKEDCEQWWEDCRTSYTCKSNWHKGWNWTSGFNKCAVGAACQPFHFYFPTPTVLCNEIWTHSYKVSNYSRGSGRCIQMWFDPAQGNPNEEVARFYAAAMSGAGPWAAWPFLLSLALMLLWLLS

`Nc1nc2[nH]c(CCCc3ccc(C(=O)N[C@@H](CCC(=O)O)C(=O)O)s3)cc2c(=O)[nH]1` [Compound 7, (S)-2-({5-[3-(2-Amino-4-oxo-4,7-dihydro-3H-pyrrolo[2,3-d]pyrimidin-6-yl)-propyl]-thiophene-2-carbonyl}-amino)-pentanedioic Acid]: in test [1], the “increase of cell growth inhibition compared to 8” value is about 10 fold. Moreover, the IC50 is 0.31 nM in test [2] and 101 nM in test [3] (read-out: IC50 RFC PC43-10). Besides, in test [3], the “IC50 RFC PC43-10” value is “modest inhibition”.

`Nc1nc2[nH]c(CCCc3ccc(C(=O)O)s3)cc2c(=O)[nH]1` [Compound 9, 5-[3-(2-Amino-4-oxo-4,7-dihydro-3H-pyrrolo[2,3-d]pyrimidin-6-yl)-propyl]-thiophene-2-carboxylic Acid]: the “relative binding affinity to FRα (in words)” value in [4] is listed as “Substantially reduced”. Besides, the IC50 in test [5], in test [6], in [7] and in test [9] was over 1000 nM throughout. In addition, the “IC50 FRβ D4” value in test [6] was “completely inactive”. Moreover, in [8], the “relative binding affinity to FRβ (in words)” value is on record as “Substantially reduced; also recorded: undetectable binding”.

On to `Nc1nc2[nH]c(CCCc3ccc(C(=O)N[C@@H](CC(=O)O)C(=O)O)s3)cc2c(=O)[nH]1` [Compound 10, (S)-2-({5-[3-(2-Amino-4-oxo-4,7-dihydro-3H-pyrrolo[2,3-d]pyrimidin-6-yl)-propyl]-thiophene-2-carbonyl}-amino)-butanedioic Acid], for which the “relative binding affinity to FRα (in words)” value in [4] is reported as “bound avidly to FRα”. Besides, the IC50 in [5], in test [7] and in [9] was over 1000 nM each time. In addition, in test [6], the “IC50 FRβ D4” value is given as “substantially reduced activity”.

With `Nc1nc2[nH]c(CCCc3ccc(C(=O)N[C@@H](CCCC(=O)O)C(=O)O)s3)cc2c(=O)[nH]1` [Compound 11, (S)-2-({5-[3-(2-Amino-4-oxo-4,7-dihydro-3H-pyrrolo[2,3-d]pyrimidin-6-yl)propyl]thiophene-2-carbonyl}-amino)-hexanedioic Acid], the “fold reduction of KB potency relative to IC50 of 7” value in [5] (KB cells, IC50 9 nM vs 0.26 nM) is “approximately 35 fold”. For the same compound, the IC50 in test [7] and in [9] was over 1000 nM in each case. Besides, the “effect of AICA on inhibition of KB cell proliferation” value in test [10] (AICA 320 μM) was “abolished the inhibitory effects”. Besides, in test [10] (adenosine 60 μM), the “effect of adenosine on inhibition of KB cell proliferation” value was “abolished the inhibitory effects”. Further, the “effect of thymidine on inhibition of KB cell proliferation” value in test [10] (thymidine 10 μM) is “had no effect”. In test [8], the “relative binding affinity to FRβ (in words)” value is on record as “somewhat reduced”. The “fold less potent than 7 as GARFTase inhibitor in KB cells” value in test [11] is about 6 fold.

Take `Nc1nc2[nH]c(CCCc3ccc(C(=O)NCCCC(=O)O)s3)cc2c(=O)[nH]1` [Compound 12, 4-({5-[3-(2-Amino-4-oxo-4,7-dihydro-3H-pyrrolo[2,3-d]pyrimidin-6-yl)propyl]thiophene-2-carbonyl}-amino)-butanoic Acid]: the “relative binding affinity to FRα (in words)” value in test [4] is “bound avidly to FRα”. For the same compound, the IC50 in [5], in test [6], in test [7] and in test [9] was over 1000 nM each time. Besides, the “IC50 FRβ D4” value in test [6] is recorded as “complete inactivity”. Besides, in [8], the “relative binding affinity to FRβ (in words)” value is “somewhat reduced; also recorded: distinctly reduced binding affinities”.

Turning to `CCC[C@H](NC(=O)c1ccc(CCCc2cc3c(=O)[nH]c(N)nc3[nH]2)s1)C(=O)O` [Compound 13, (S)-2-({5-[3-(2-Amino-4-oxo-4,7-dihydro-3H-pyrrolo[2,3-d]pyrimidin-6-yl)propyl]thiophene-2-carbonyl}-amino)-pentanoic Acid], the “relative binding affinity to FRα (in words)” value in test [4] is on record as “bound avidly to FRα”. Besides, the IC50 in [5], in test [6], in test [7] and in [9] was over 1000 nM in each case. Moreover, the “IC50 FRβ D4” value in test [6] is given as “complete inactivity”. In addition, the “relative binding affinity to FRβ (in words)” value in [8] is “somewhat reduced; also recorded: distinctly reduced binding affinities”.
